Data reported in ChEMBL document CHEMBL3286205, “Optimization of diaryl amine derivatives as kinesin spindle protein inhibitors” (Bioorg Med Chem, 2014).
In brackets after ≈: the same amount, converted by molar mass.

Tests used:
[1] = biological target: T1, Kinesin-like protein KIF11 (Homo sapiens, UniProt P52732); experiment: Inhibition of C-terminal His-tagged KSP ATPase motor domain (unknown origin) expressed in bacteria incubated for 30 mins prior to ATP addition measured after 15 mins by luminescence assay
T1 sequence (P52732 whole entry): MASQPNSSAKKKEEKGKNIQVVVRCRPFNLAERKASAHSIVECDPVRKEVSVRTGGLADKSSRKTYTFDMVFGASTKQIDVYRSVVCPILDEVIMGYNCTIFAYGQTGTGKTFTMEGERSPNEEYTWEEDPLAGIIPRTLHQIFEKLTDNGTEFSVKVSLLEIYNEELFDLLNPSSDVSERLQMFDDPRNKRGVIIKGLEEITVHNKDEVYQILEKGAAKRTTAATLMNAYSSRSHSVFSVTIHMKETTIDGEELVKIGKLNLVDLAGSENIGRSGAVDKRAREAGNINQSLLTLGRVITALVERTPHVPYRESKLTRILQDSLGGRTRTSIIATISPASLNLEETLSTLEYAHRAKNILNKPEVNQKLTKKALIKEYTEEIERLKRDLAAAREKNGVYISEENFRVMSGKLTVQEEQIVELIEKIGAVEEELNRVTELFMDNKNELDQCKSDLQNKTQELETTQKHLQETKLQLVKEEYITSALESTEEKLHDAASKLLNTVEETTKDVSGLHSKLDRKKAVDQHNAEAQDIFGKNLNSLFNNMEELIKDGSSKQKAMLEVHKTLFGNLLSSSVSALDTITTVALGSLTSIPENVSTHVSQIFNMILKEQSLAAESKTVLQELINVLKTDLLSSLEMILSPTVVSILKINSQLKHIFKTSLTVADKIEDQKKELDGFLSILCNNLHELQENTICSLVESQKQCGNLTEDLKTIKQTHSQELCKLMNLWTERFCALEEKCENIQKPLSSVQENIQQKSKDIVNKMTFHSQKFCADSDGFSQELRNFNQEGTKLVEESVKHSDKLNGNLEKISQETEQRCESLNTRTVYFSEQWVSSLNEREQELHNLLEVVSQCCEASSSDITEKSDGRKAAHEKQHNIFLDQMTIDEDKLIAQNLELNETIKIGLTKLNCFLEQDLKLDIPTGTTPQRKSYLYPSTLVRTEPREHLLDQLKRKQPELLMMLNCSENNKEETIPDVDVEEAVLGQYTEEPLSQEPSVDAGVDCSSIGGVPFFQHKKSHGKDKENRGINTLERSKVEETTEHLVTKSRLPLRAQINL

[2] = Thermodynamic solubility of the compound in 50% EtOH/1/15 M phosphate buffer at pH 7.4 after 48 hrs by HPLC analysis; format: physicochemical; details: read-out: Therm_solubility
Method in brief: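 Solid compound in 0.5 mL of 1/15 M phosphate buffer (pH 7.4) plus 0.5 mL EtOH was shaken 48 h at 25 °C and filtered. m-Cresol internal standard was added (0.05 mg/mL final), the sample diluted in DMF and analysed by HPLC-UV at 254 nm. Concentration came from the peak-area ratio against a calibration curve, corrected for dilution.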

[3] = Thermodynamic solubility of the compound in 1/15 M phosphate buffer at pH 7.4 after 48 hrs by HPLC analysis; format: physicochemical; details: read-out: Therm_solubility
Method in brief: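 Solid compound in 1.0 mL of 1/15 M phosphate buffer (pH 7.4) was shaken 48 h at 25 °C and filtered. m-Cresol internal standard was added (0.05 mg/mL final), the sample diluted in DMF and run on HPLC with UV at 254 nm. Concentration came from the sample/standard peak-area ratio against a calibration curve, corrected for dilution.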

[4] = Retention time of the compound by HPLC analysis; format: physicochemical
Method in brief: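 Reverse-phase C18 HPLC (4.6 × 250 mm), eluted with a linear 30–70% MeCN gradient over 40 min in 0.1% TFA.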

A549 = experiment: Antiproliferative activity against human A549 cells assessed as growth inhibition after 72 hrs by MTS assay; format: functional, cell-based; details: A549, 72 h
Method in brief: (§1)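 Media with 10% FBS at 37 °C, 5% CO2: A549 in DMEM (500 cells/well), HCT-116 in McCoy's 5A and MCF-7 in EMEM (5000 cells/well each). Cells settled 6 h, then got graded compound concentrations (0.1% final DMSO) for 72 h. After washing into phenol-red-free medium (1 h), MTS was added for 40 min and A490 read. IC50 came from mean inhibition rates of ≥3 experiments.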

HCT-116 = experiment: Antiproliferative activity against human HCT116 cells assessed as growth inhibition after 72 hrs by MTS assay; format: functional, cell-based; details: HCT-116, 72 h; method in brief: as §1
MCF7 = experiment: Antiproliferative activity against human MCF7 cells assessed as growth inhibition after 72 hrs by MTS assay; format: functional, cell-based; details: MCF7, 72 h; method in brief: as §1

Structure (SMILES)	IC50 [1]	other results
O=[N+]([O-])c1ccc(Nc2cccc(C(F)(F)F)c2)cc1	3.2 µM	–
CC(C)(C)c1cccc(Nc2ccc3c(c2)CCC(=O)N3)c1	0.16 µM	–
O=c1ccc2ccc(Nc3cccc(C(F)(F)F)c3)cc2[nH]1	4.6 µM	–
FC(F)(F)c1ccc2c(c1)[nH]c1ccncc12	–	solubility thermodynamic at 48 h [2]: 1760 µg/mL (≈ 7450 µM); solubility thermodynamic at 48 h [3]: 3.16 µg/mL (≈ 13.4 µM)
Nc1ccc(Nc2cccc(C(F)(F)F)c2)cc1	> 6.3 µM	–
O=C1CCc2cc(Nc3cccc(C(=O)O)c3)ccc2N1	> 6.3 µM	–
FC(F)(F)c1ccc2c(c1)[nH]c1ccccc12	–	solubility thermodynamic at 48 h [2]: 424 µg/mL (≈ 1800 µM); solubility thermodynamic at 48 h [3]: < 1 µg/mL
NC(=O)Nc1cccc(Nc2cccc(C(F)(F)F)c2)c1	> 6.3 µM	–
FC(F)(F)c1cccc(Nc2ccncc2)c1	> 6.3 µM	solubility thermodynamic at 48 h [2]: 24000 µg/mL (≈ 101000 µM); solubility thermodynamic at 48 h [3]: 264 µg/mL (≈ 1110 µM)
Nc1ccc2c(c1)[nH]c1cc(C(F)(F)F)ccc12	0.27 µM	–
COC(=O)c1cccc(Nc2ccc3c(c2)CCC(=O)N3)c1	> 6.3 µM	–
CC(=O)Nc1ccc2c(c1)[nH]c1cc(C(F)(F)F)ccc12	0.085 µM	–
Nc1cccc(Nc2cccc(C(F)(F)F)c2)c1	> 6.3 µM	–
NC(=O)Nc1ccc(Nc2cccc(C(F)(F)F)c2)cc1	0.39 µM	–
COc1cccc(Nc2ccc3c(c2)CCC(=O)N3)c1	> 6.3 µM	–
FC(F)(F)c1ccc2c(c1)[nH]c1cnccc12	–	solubility thermodynamic at 48 h [2]: 472 µg/mL (≈ 2000 µM); solubility thermodynamic at 48 h [3]: < 1 µg/mL
O=C1CSc2cc(Nc3cc(C(F)(F)F)ccn3)ccc2N1	0.035 µM	solubility thermodynamic at 48 h [2]: 669 µg/mL (≈ 2060 µM); solubility thermodynamic at 48 h [3]: 1.11 µg/mL (≈ 3.41 µM); Retention_time [4]: 13.8 min; IC50 (A549): 1.5 µM; IC50 (HCT-116): 2.6 µM; IC50 (MCF7): 2.8 µM
O=C1CSc2cc(Nc3cccc(C(F)(F)F)c3)ccc2N1	0.051 µM	solubility thermodynamic at 48 h [2]: 1700 µg/mL (≈ 5240 µM); solubility thermodynamic at 48 h [3]: < 1 µg/mL; Retention_time [4]: 28.2 min; IC50 (A549): 4.1 µM; IC50 (HCT-116): 6.8 µM; IC50 (MCF7): 6.5 µM
CC(C)c1cccc(Nc2ccc3c(c2)CCC(=O)N3)c1	0.43 µM	–

Structure (SMILES)	IC50 [1]	other results
O=C1COc2cc(Nc3cccc(C(F)(F)F)c3)ccc2N1	0.29 µM	–
O=c1[nH]c2ccc(Nc3cccc(C(F)(F)F)c3)cc2o1	> 6.3 µM	–
O=[N+]([O-])c1ccc2[nH]c3cc(C(F)(F)F)ccc3c2c1	0.043 µM	–
O=C1CCc2cc(Sc3cccc(C(F)(F)F)c3)ccc2N1	> 6.3 µM	–
O=C1CCc2cc(Nc3cccc([N+](=O)[O-])c3)ccc2N1	0.44 µM	–
FC(F)(F)c1cccc(Nc2cccnc2)c1	7 µM	solubility thermodynamic at 48 h [2]: 14300 µg/mL (≈ 60000 µM); solubility thermodynamic at 48 h [3]: 10.8 µg/mL (≈ 45.3 µM)
Nc1ccc2[nH]c3cc(C(F)(F)F)ccc3c2c1	0.55 µM	–
O=C1CCc2cc(Nc3cccc(Oc4ccccc4)c3)ccc2N1	> 6.3 µM	–
O=C1CCc2cc(Nc3cccc(C(F)(F)F)c3)cc(F)c2N1	0.43 µM	–
O=C1CCc2c(cccc2Nc2cccc(C(F)(F)F)c2)N1	> 6.3 µM	–
CCc1cccc(Nc2ccc3c(c2)CCC(=O)N3)c1	0.81 µM	–
O=[N+]([O-])c1cccc(Nc2cccc(C(F)(F)F)c2)c1	> 6.3 µM	–
CN1C(=O)CCc2cc(Nc3cccc(C(F)(F)F)c3)ccc21	> 6.3 µM	–
O=C1COc2ccc(Nc3cccc(C(F)(F)F)c3)cc2N1	> 6.3 µM	–
O=c1[nH]c2ccc(Nc3cccc(C(F)(F)F)c3)cc2s1	0.81 µM	–
O=C1CCc2cc(Nc3cccc(C(F)(F)F)c3)c(F)cc2N1	0.92 µM	–
O=C1CCc2cc(Oc3cccc(C(F)(F)F)c3)ccc2N1	2 µM	–
O=C1CCc2cc(Nc3cccc(-c4ccccc4)c3)ccc2N1	> 6.3 µM	–

Now from value to molecule, other results behind:

IC50 [1]	Structure (SMILES)	other results
0.05 µM	O=C1CCCc2cc(Nc3cc(C(F)(F)F)ccn3)ccc2N1	solubility thermodynamic at 48 h [2]: 4820 µg/mL (≈ 15000 µM); solubility thermodynamic at 48 h [3]: 8.07 µg/mL (≈ 25.1 µM); Retention_time [4]: 10.8 min; IC50 (A549): 5 µM; IC50 (HCT-116): 6.5 µM; IC50 (MCF7): 9.1 µM
> 6.3 µM	O=C1CCc2ccc(Nc3cccc(C(F)(F)F)c3)cc2N1	–
> 6.3 µM	O=C1CCc2cc(Nc3ccccc3C(F)(F)F)ccc2N1	–
> 6.3 µM	O=C1CCc2cc(Nc3cccc(O)c3)ccc2N1	–
> 6.3 µM	O=C1CCc2cc(Nc3cc(C(F)(F)F)cc(C(F)(F)F)c3)ccc2N1	–
0.045 µM	O=C1CCc2cc(Nc3cccc(C(F)(F)F)c3)ccc2N1	solubility thermodynamic at 48 h [2]: 1800 µg/mL (≈ 5880 µM); solubility thermodynamic at 48 h [3]: < 1 µg/mL; Retention_time [4]: 24.4 min; IC50 (A549): 4.2 µM; IC50 (HCT-116): 8.9 µM; IC50 (MCF7): 11 µM
> 6.3 µM	O=C1CCc2cc(Sc3ccc(C(F)(F)F)cc3)ccc2N1	–
0.05 µM	O=C1CCCc2cc(Nc3cccc(C(F)(F)F)c3)ccc2N1	solubility thermodynamic at 48 h [2]: 7390 µg/mL (≈ 23100 µM); solubility thermodynamic at 48 h [3]: < 1 µg/mL; Retention_time [4]: 27 min; IC50 (A549): 4.5 µM; IC50 (HCT-116): 5.7 µM; IC50 (MCF7): 3.9 µM
1.2 µM	O=C1CCc2cc(Nc3cccc(OC(F)(F)F)c3)ccc2N1	–
3.6 µM	O=C1Cc2cc(Nc3cccc(C(F)(F)F)c3)ccc2N1	–
> 6.3 µM	O=C1CCc2cc(Oc3ccc(C(F)(F)F)cc3)ccc2N1	–
0.33 µM	O=C1CCc2cc(Nc3ccc(C(F)(F)F)cc3)ccc2N1	–
> 6.3 µM	O=C1CCc2cc(Nc3ccccc3)ccc2N1	–
0.19 µM	FC(F)(F)c1cccc(Nc2ccc3c(c2)CCC(=S)N3)c1	–
> 6.3 µM	Nc1cccc(Nc2ccc3c(c2)CCC(=O)N3)c1	–
0.068 µM	O=C1CCc2cc(Nc3cc(C(F)(F)F)ccn3)ccc2N1	solubility thermodynamic at 48 h [2]: 3510 µg/mL (≈ 11400 µM); solubility thermodynamic at 48 h [3]: 6.12 µg/mL (≈ 19.9 µM); Retention_time [4]: 7 min; IC50 (A549): 2.5 µM; IC50 (HCT-116): 4.4 µM; IC50 (MCF7): 8 µM
